Sampled rows, rich in hits. Any-hit rate of the full collection: about 4.1%.
KCNQ1 pot – potentiators or activators of KCNQ1 channel, primary screen, cell-based, thallium flux, high-throughput; Potassium voltage-gated channel subfamily KQT member 1 (Homo sapiens), P51787; CHO-K1 KCNQ1, thallium flux FluxOR fluorescence; hits give high values; B-score at 10 µM; actives 0.35% (n = 310,000);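 active = fluorescence ratio B-score, a plate-corrected score, at least three library SD, with initial intensity B-score within 5 SD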
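Assay system: CHO-K1 cells stably expressing KCNQ1. Medium: assay buffer for compound exposure, DMSO matched across wells. Timing: 37 °C overnight plating, 90-min dark dye load, 20-min compound pretreatment. Signal: kinetic FluxOR fluorescence, 10 s baseline plus 110 s post-stimulus.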
KCNK3 block – human KCNK3 channel inhibitors, primary screen, CHO cells, FluxOR thallium flux, B-score; Potassium channel subfamily K member 3 (Homo sapiens), O14649; FluxOR fluorescence; hits give low values; B-score at 10 µM; actives 0.84% (n = 340,000);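 active = B-score under library mean minus 4 SD, starting fluorescence ratio at most library mean plus 5 SD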;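 note: more negative B-score means stronger inhibition of thallium flux through KCNK3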
KCNK9 block – KCNK9 potassium channel inhibitors, primary screen, HEK293 cells, thallium flux; Potassium channel subfamily K member 9 (Homo sapiens), Q9NPC2; FluxOR thallium flux fluorescence; hits give low values; B-score at 10 µM; actives 1.2% (n = 310,000); AID 488922, 2010;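 active = ratio B-score over 3 SD below the library mean, with starting fluorescence within 5 SD of its mean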;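 note: negative B-score means less thallium flux so channel inhibition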
hERG protect – hERG rescue from dofetilide block, primary screen, cell-based, CHO-hERG, FluxOR thallium flux, dofetilide IC70; Voltage-gated inwardly rectifying potassium channel KCNH2 (Homo sapiens), Q12809; dofetilide IC70 present; activation (rescue from dofetilide block), less the hit threshold, % at 10 µM; actives 0.51% (n = 310,000); AID 1511, 2009;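 active = activation above the mean of controls blocked by dofetilide plus 5 SD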;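 note: thallium influx through hERG after potassium depolarization seen as dye fluorescence rise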
Target sequence (Q12809 whole entry, looked up): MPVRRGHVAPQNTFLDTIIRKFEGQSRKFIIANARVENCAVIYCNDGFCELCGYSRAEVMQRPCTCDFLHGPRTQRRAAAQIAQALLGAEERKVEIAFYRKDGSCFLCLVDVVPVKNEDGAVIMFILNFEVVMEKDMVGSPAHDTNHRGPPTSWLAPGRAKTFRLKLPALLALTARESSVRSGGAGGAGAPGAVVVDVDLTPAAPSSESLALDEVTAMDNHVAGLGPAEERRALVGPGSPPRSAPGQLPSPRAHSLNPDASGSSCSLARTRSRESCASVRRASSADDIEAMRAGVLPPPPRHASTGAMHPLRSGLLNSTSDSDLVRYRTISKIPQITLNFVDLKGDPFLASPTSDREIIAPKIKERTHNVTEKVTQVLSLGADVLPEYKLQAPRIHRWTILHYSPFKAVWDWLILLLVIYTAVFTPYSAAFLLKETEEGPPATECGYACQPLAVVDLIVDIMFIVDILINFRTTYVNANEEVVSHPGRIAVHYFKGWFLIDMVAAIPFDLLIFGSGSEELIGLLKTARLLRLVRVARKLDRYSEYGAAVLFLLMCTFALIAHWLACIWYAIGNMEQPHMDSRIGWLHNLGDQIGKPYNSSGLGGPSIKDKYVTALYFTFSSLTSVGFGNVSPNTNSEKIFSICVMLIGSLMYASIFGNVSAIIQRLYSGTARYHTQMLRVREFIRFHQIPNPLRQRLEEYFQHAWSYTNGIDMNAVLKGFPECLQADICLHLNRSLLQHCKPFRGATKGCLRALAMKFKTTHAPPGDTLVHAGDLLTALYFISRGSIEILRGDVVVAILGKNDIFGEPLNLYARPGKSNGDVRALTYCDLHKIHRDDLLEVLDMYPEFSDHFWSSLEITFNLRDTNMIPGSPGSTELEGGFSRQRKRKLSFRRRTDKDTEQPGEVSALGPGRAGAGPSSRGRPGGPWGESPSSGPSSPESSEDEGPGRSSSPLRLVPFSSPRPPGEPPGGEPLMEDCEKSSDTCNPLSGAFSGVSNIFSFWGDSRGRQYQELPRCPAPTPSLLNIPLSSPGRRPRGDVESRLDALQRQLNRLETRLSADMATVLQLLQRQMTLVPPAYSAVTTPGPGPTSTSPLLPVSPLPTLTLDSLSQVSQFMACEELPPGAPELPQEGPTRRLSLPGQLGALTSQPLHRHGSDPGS
KCNQ1 block – inhibitors of human KCNQ1 channel, primary screen, cell-based, thallium flux, high-throughput; CHO-K1 KCNQ1, FluxOR thallium flux fluorescence; hits give high values; B-score at 10 µM; AID 2642, 2010; actives 1.3% (n = 310,000);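 active = compounds whose thallium flux B-score, printed positive for inhibition, exceeds three library SD while starting fluorescence stays within three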;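 note: channel opened by potassium depolarization with thallium stimulus after 20 min compound exposure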
KCC2 mod – KCC2 cotransporter modulators, thallium flux, primary screen, cell-based, HEK293 KCC2, FluoZin-2 fluorescence, MLSMR; Solute carrier family 12 member 5 (Homo sapiens), Q9H2X9; KCC2 cells, thallium flux FluoZin-2 fluorescence; B-score of Tl+ flux slope (higher = more flux/activation; lower = inhibition) at 10 µM; actives 2.2% (n = 190,000); AID 1456, 2008;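 active = thallium flux slope and its plate-corrected score both differing from the plate sample mean at a set confidence after two filtering rounds, in either direction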;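 note: slope of fluorescence scaled to starting intensity during 10 to 20 s after thallium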
Hits are given with their value; 0 = inactive; - = no result given.

SMILES	KCNQ1 pot	KCNK3 block	KCNK9 block	hERG protect	KCNQ1 block	KCC2 mod
CN(C)c1ccc(/C=C/c2cc[n+](C)cc2)cc1	0	0	0	0	7	0
Cc1cccc(NC(=O)c2cccc(NC(=O)Cc3cccs3)c2)c1	0	0	-6.9	0	0	-
COCCN(Cc1nc2ccccc2c(=O)[nH]1)C(=O)COc1ccccc1-c1ccccc1	-	0	-	-	-	-
O=C(Nc1cnc2ccccc2c1)c1cccc(-n2cnnn2)c1	0	0	0	0	0	0
O=C(CSCc1ccc(Br)cc1)N=Nc1c(O)[nH]c2ccccc12	0	0	0	0	0	9.99
CCOC(=O)C1CCCN(C(=O)c2ccc(Cn3c(=S)[nH]c4cc(C(=O)OC)ccc4c3=O)cc2)C1 (stereo not given)	0	0	0	6.6	0	0
Cc1cccc(NC(=S)N/N=C2\CC(C)(C)Oc3ccc(O)cc32)c1	0	0	0	6.5	0	0
O=C(N[C@@H]1CCC(=O)N(CC[C@H](Sc2ccccc2)c2ccccc2)CC1)OCc1ccccc1	0	0	0	0	0	-
CCN1C(=O)[C@H]2[C@@H](c3ccc(-c4ccc(F)cc4)c(OC)c3)N[C@@](CC(C)C)(C(=O)OC)[C@H]2C1=O	0	-	-11.8	0	0	-
CC1=NN(C(N)=S)C(=O)C1N=Nc1ccc(C)cc1C (stereo not given)	0	-	0	0	0	21
Cc1ccc(S(=O)(=O)Nc2ccccc2N2CCCCC2)cc1	-	0	-	-	-	-
COC(=O)[C@@]12CCCCN1[C@H](c1ccc(-c3ccc(C(C)=O)cc3)c(OC)c1)[C@@H]1C(=O)N(C)C(=O)[C@@H]12	0	0	0	0	0	-
Cc1cc(CSc2ccc(Cl)cc2)ccc1N	-	0	-	-	-	-
CC1CCN(C(=S)NC(=O)c2ccc(C(C)(C)C)cc2)CC1	29	0	0	14	0	-
O=c1cc(C(F)(F)F)nc(SC/C=C/c2ccccc2)[nH]1	0	0	0	0	0	-
C#Cc1ccc(CN2CCC(C(=O)Nc3ccc(Oc4ccccc4)nc3)CC2)cc1	0	0	0	0	6	-
c1ccc2c(c1)[nH]c1ccccc12	0	0	0	0	0	-
O=C(NC1CCCCC1)C(c1cccs1)N(Cc1cccs1)C(=O)c1cccs1 (stereo not given)	0	0	0	0	8	0
CC(C)C(=O)Nc1cccc(COc2ccccc2CN(Cc2ccccc2)C(=O)OC(C)(C)C)c1	-	0	-	-	-	-
O=C(CCn1c(=O)oc2ccccc21)N1CCN(c2ccccc2F)CC1	0	0	0	5.3	0	-
O=c1ccn([C@@H]2O[C@H](CNS(=O)(=O)C3CC3)[C@@H](O)[C@H]2O)c(=O)[nH]1	-	0	-	-	-	-
CC1CCCN(S(=O)(=O)c2ccc(C(=O)Nc3nnc(-c4ccccc4Cl)o3)cc2)C1 (stereo not given)	0	0	0	0	0	21
CCN1CC(c2ccccc2)C(c2ccc(Cl)cc2)=N1 (stereo not given)	0	0	-7	0	0	0
O=C(NCCN1CCOCC1)c1cccc(S(=O)(=O)N2CCCCCC2)c1	0	0	0	7.2	0	-
Cc1cc(-c2ccccc2)n2ncc(-c3ccccc3)c2n1	0	0	0	0	0	0
SMILES	KCNQ1 pot	KCNK3 block	KCNK9 block	hERG protect	KCNQ1 block	KCC2 mod
Cc1cc(C)cc(NC(=S)N(Cc2ccc(Br)cc2)Cc2ccc(C(=O)O)cc2)c1	0	0	-7.4	0	0	0
Cc1ccc(N2C(=O)N(CC(=O)N3c4ccccc4CC3C)C(=O)C2C)cc1 (stereo not given)	-	0	-	-	-	-
Cc1cc(=O)[nH]c(SCC(=O)Nc2ccc(F)cc2)c1C#N	0	0	0	0	0	0
CN(CC(=O)Nc1cccc(F)c1)CC(=O)Nc1cccc(S(=O)(=O)N(C)c2ccccc2)c1	-	-9.32	-	-	-	-
COc1cc(/C=C2\SC(=S)N(NC(=O)c3ccccc3O)C2=O)ccc1O	0	0	0	0	6	-
O=C(NNS(=O)(=O)c1ccc(Cl)cc1)c1sccc1-n1cccc1	0	0	0	0	0	-
Cc1cc(C)c(C(=O)N2CCCC(Nc3ccc(F)cc3)C2)o1 (stereo not given)	0	0	0	0	0	-
Cc1cccc(NC(=S)N(Cc2ccc(Br)cc2)Cc2ccc(C(=O)O)cc2)c1	0	0	0	0	0	0
O=[N+]([O-])c1ccc2nc(-c3ccc(Cl)cc3)[nH]c2c1	0	0	0	0	6	0
S=c1nc(C2CC2)[nH]c2ccccc12	29	0	0	20	0	32
COc1cc(C)c(NC(=S)Nc2ccc(Cl)c(Cl)c2)cc1OC	0	0	0	0	6	0
Cc1cc(/C=C2\SC(=S)NC2=O)c(C)n1-c1ccc(O)cc1	0	0	0	0	0	-5.5
CC(c1ccco1)N(C(=O)c1ccccc1NS(=O)(=O)c1cccc([N+](=O)[O-])c1)c1ccccn1 (stereo not given)	0	0	0	0	7	0
CN1/C(=C\C(=S)Nc2ccccc2)C(C)(C)c2ccccc21	0	0	-6.9	0	0	0
CCOC(=O)CSc1nc(CC)nc2ccccc12	0	0	0	0	0	0
CCOC(=O)C1=CC[C@]2(C)c3c(c4ccccc4n3C)C(=O)C1N2C	-	0	-	-	-	-
CN(C)CCCNC(=O)c1ccc(-c2nc(-c3ccc(Cl)cc3)cs2)cc1	0	0	-7.2	0	0	-
Cc1nc(SCC(=O)NCc2ccc3c(c2)OCO3)nc(C)c1C	-	0	-	-	-	-
O=[N+]([O-])c1ccc(N2CCOCC2)cc1SCc1ccco1	0	0	0	0	0	0
Cc1cnc(C(=O)OCC(=O)N(Cc2ccccc2)C(C)C)cn1	0	0	0	0	0	0
Cc1nc(N2CCCCC2C)c2c(C)c(C(=O)Nc3cccc(C(F)(F)F)c3)sc2n1 (stereo not given)	0	0	0	0	7	0
NS(=O)(=O)c1ccc(NC(=O)CN2CCN(S(=O)(=O)c3cccs3)CC2)cc1	-	0	-	-	-	-
COc1ccc(C2/C=C\CN(Cc3ccco3)CC(=O)N2Cc2ccc(F)cc2)cc1 (stereo not given)	0	0	-6.88	0	0	0
CN(Cc1ccccc1)C1CCN(Cc2ccccc2[N+](=O)[O-])CC1	0	0	0	9.8	0	-
N#CC1(NC(=O)COc2ccc(C(N)=O)cc2)CCCC1	-	0	-	-	-	-
